Experimental data from ChEMBL document CHEMBL1770135, “Acylideneoxoindoles: a new class of reversible inhibitors of human transglutaminase 2” (Bioorg Med Chem Lett, 2011).
Active and inactive are the calls of the source. The rule behind the calls is not given here.

Experiments:
[1] = target: T1, Protein-glutamine gamma-glutamyltransferase (Homo sapiens, UniProt P21980); assay: Inhibition of human transglutaminase 2 using ZGBC as a substrate after 30 to 60 mins by fluorometric assay
T1 sequence (P21980 whole entry): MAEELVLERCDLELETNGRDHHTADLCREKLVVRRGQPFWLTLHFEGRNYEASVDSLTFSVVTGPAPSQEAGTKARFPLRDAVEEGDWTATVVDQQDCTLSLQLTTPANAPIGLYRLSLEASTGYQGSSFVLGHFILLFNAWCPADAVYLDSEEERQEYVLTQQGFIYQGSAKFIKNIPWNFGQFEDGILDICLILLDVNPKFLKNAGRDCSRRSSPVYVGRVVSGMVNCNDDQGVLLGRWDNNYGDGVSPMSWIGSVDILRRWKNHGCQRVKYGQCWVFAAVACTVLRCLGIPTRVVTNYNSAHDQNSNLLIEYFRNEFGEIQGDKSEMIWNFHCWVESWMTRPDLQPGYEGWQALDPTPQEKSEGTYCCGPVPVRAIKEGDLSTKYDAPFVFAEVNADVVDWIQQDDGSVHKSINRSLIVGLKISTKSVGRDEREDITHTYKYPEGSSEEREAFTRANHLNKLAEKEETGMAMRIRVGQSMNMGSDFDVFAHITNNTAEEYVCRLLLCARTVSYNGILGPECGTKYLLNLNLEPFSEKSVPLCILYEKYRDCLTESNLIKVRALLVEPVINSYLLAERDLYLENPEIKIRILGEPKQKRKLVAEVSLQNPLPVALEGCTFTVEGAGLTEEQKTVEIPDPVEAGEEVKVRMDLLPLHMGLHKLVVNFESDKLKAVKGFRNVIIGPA
Method in brief: (§1)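 Direct fluorometric assay following TG2-catalysed release of 7-hydroxycoumarin from an ester substrate, with human TG2 at 15 nM. […] Ki and α were derived from a mixed inhibition model, with α as the Ki'/Ki ratio.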

[2] = target: T1, Protein-glutamine gamma-glutamyltransferase; assay: Inhibition of human transglutaminase 2 using Cbz-Gln-Gly as a substrate by GDH-coupled assay
Method in brief: (§2)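 Glutamate dehydrogenase-coupled deamidation assay with human TG2 at 0.5 µM and Cbz-Gln-Gly as acyl donor substrate. […] Ki values were derived from kinetic analysis in a mixed inhibition model, with α taken as the Ki'/Ki ratio. Errors were typically under 10%.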

[3] = target: T2, Protein-glutamine gamma-glutamyltransferase (Homo sapiens) (UniProt P21980); assay: Partial inhibition of human transglutaminase 2 using ZGBC as a substrate after 30 to 60 mins by fluorometric assay; design: concentration or dose not given beside the values; method in brief: as §1
T2 sequence (whole entry): T1 sequence (P21980 whole entry)

[4] = target: T2, Protein-glutamine gamma-glutamyltransferase (Homo sapiens); assay: Partial inhibition of human transglutaminase 2 using Cbz-Gln-Gly as a substrate by GDH-coupled assay; conditions: concentration not given here; method in brief: as §2
[5] = target: T2, Protein-glutamine gamma-glutamyltransferase (Homo sapiens); conditions: 2 to 8 uM

IC50 [1] | IC50 [2] | Ki [2] | other results | Structure (SMILES)
1500 nM | 1400 nM |  |  | CC(C)N1C(=O)/C(=C/C(=O)c2cccnc2)c2c(Cl)cccc21
20000 nM | 2800 nM | 3300 nM |  | O=C1Nc2cccc(Cl)c2/C1=C\C(=O)c1ccccc1
 | 18000 nM | 10000 nM |  | O=C1C(=O)N(CN2C(=O)C(=O)c3ccccc32)c2ccccc21
90 nM | 800 nM |  | inhibition [3]: 60% | O=C1Nc2cccc(Cl)c2/C1=C\C(=O)c1ccc(Cl)cc1
1700 nM | 7900 nM |  |  | O=C1Nc2ccc([N+](=O)[O-])cc2/C1=C\C(=O)c1cccnc1
 | > 100000 nM |  |  | O=C1Nc2ccccc2/C1=C1/Nc2ccccc2C1=O [INDIRUBIN]
20000 nM | 2100 nM | 5300 nM | inhibition [4]: 70%; inhibition [5]: Active | O=C1Nc2cc(Cl)ccc2/C1=C\C(=O)c1cccnc1
2600 nM | 3600 nM |  |  | CC(=O)/C=C1/C(=O)Nc2cc(OC(F)(F)F)ccc21
8500 nM | 22000 nM | 12000 nM |  | O=C1Nc2ccccc2/C1=C\C(=O)c1cccnc1
3200 nM | 2900 nM |  |  | O=C1Nc2c(Br)cccc2/C1=C\C(=O)c1cccnc1
 | 40000 nM | 11000 nM |  | Cc1cc(C)c(CN2C(=O)C(=O)c3ccccc32)cc1CN1C(=O)C(=O)c2ccccc21
1000 nM | 1300 nM |  |  | O=C(/C=C1/C(=O)N(CCCc2ccccc2)c2cccc(Cl)c21)c1cccnc1
1000 nM | 1200 nM |  |  | O=C1Nc2cccc(Cl)c2/C1=C\C(=O)c1ccncc1
4500 nM | 6300 nM |  |  | Cc1ccc2c(c1)/C(=C\C(=O)c1cccnc1)C(=O)N2
1800 nM | 1400 nM |  |  | Nc1cccc(C(=O)/C=C2/C(=O)Nc3cccc(Cl)c32)c1
1100 nM | 1000 nM |  |  | COc1cccc(C(=O)/C=C2/C(=O)Nc3cccc(Cl)c32)c1
660 nM | 1200 nM |  |  | COC(=O)c1ccc(CN2C(=O)/C(=C/C(=O)c3cccnc3)c3c(Cl)cccc32)cc1
20000 nM | 11000 nM | 5400 nM |  | CC(=O)/C=C1/C(=O)Nc2cc(F)ccc21
740 nM | 900 nM |  |  | COc1ccccc1C(=O)/C=C1/C(=O)Nc2cccc(Cl)c21
890 nM | 1100 nM |  |  | O=C1Nc2cccc(Cl)c2/C1=C\C(=O)c1ccccn1
2900 nM | 1500 nM |  |  | O=C(/C=C1/C(=O)N(CCc2ccccc2)c2cccc(Cl)c21)c1cccnc1
560 nM | 4800 nM | 3000 nM | Ki [1]: 680 nM | O=C1Nc2ccc(Br)cc2/C1=C\C(=O)c1cccnc1
1700 nM | 900 nM | 1300 nM |  | O=C1Nc2cccc(Cl)c2/C1=C\C(=O)c1cccnc1
3700 nM | 4300 nM | 900 nM |  | CC(=O)/C=C1/C(=O)Nc2ccc(Cl)cc21
1000 nM | 900 nM | 400 nM | Ki [1]: 250 nM | O=C1Nc2cccc(Br)c2/C1=C\C(=O)c1cccnc1

IC50 [1] | IC50 [2] | Ki [2] | other results | Structure (SMILES)
 | > 250000 nM |  |  | Cc1cc(CN2C(=O)C(=O)c3ccccc32)c(C)cc1CN1C(=O)C(=O)c2ccccc21
 | > 250000 nM |  |  | O=C1Nc2ccccc2C1=O [ISATIN]
11000 nM | 4000 nM | 4000 nM |  | CN1C(=O)/C(=C/C(=O)c2cccnc2)c2c(Cl)cccc21
2500 nM | 1800 nM |  |  | CCOC(=O)CN1C(=O)/C(=C/C(=O)c2cccnc2)c2c(Cl)cccc21
 | 30000 nM | 15000 nM |  | O=C1Nc2ccc(Cc3ccc4c(c3)C(=O)C(=O)N4)cc2C1=O
970 nM | 1400 nM |  |  | O=C1Nc2cccc(Cl)c2/C1=C\C(=O)c1cncc(Br)c1
6700 nM | 2100 nM |  |  | O=C(/C=C1/C(=O)N(CC2CCCCC2)c2cccc(Cl)c21)c1cccnc1
5600 nM | 1100 nM |  |  | COC(=O)c1cccc(CN2C(=O)/C(=C/C(=O)c3cccnc3)c3c(Cl)cccc32)c1
4100 nM | 1000 nM |  |  | CC(C)CN1C(=O)/C(=C/C(=O)c2cccnc2)c2c(Cl)cccc21
1200 nM | 6000 nM |  |  | O=C1Nc2ccc(Cl)cc2/C1=C\C(=O)c1cccnc1
1300 nM | 1100 nM |  |  | COc1ccc(C(=O)/C=C2/C(=O)Nc3cccc(Cl)c32)cc1
570 nM | 800 nM |  |  | O=C(/C=C1/C(=O)N(c2ccccc2)c2cccc(Cl)c21)c1cccnc1
360 nM | 1500 nM |  | inhibition [4]: 35%; inhibition [3]: 65% | O=C1Nc2cc(Br)ccc2/C1=C\C(=O)c1cccnc1
950 nM | 1400 nM |  | inhibition [3]: 50% | COc1ccncc1C(=O)/C=C1/C(=O)Nc2cccc(Cl)c21
 | 25000 nM | 3000 nM |  | O=C1Nc2ccc(Oc3ccc4c(c3)C(=O)C(=O)N4)cc2C1=O
 | 8000 nM | 41000 nM |  | O=C1Nc2ccccc2/C1=C1\C(=O)Nc2ccccc21 [ISOINDIGO]
2800 nM | 700 nM |  |  | O=C1Nc2cccc(Cl)c2/C1=C\C(=O)c1cccc(Cl)c1
360 nM | 1500 nM | 410 nM | Ki [1]: 1000 nM | O=C(/C=C1/C(=O)N(Cc2ccccc2)c2cccc(Cl)c21)c1cccnc1
3900 nM | 4700 nM |  |  | CC(=O)/C=C1/C(=O)Nc2c(Cl)cccc21
3000 nM | 1100 nM |  | inhibition [3]: 65% | Nc1ccc(C(=O)/C=C2/C(=O)Nc3cccc(Cl)c32)cc1
9200 nM | 5500 nM |  |  | CN(C)C(=O)CN1C(=O)/C(=C/C(=O)c2cccnc2)c2c(Cl)cccc21
 | 1500 nM | 700 nM |  | CC(=O)/C=C1/C(=O)Nc2cccc(Cl)c21
1600 nM | 7300 nM |  | inhibition [3]: 70% | O=C1Nc2c(Cl)cccc2/C1=C\C(=O)c1cccnc1
19000 nM | 11000 nM | 10000 nM |  | CC(=O)/C=C1/C(=O)Nc2ccccc21
